PTEN del growth = growth suppressors of cells with PTEN tumor suppressor deletion. HCT116 PTEN-null viability, CellTiter-Glo, 60 h; hits give low values. viability, % at 10 µM. 1.2% of 140,000 active;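 active = viability at or below a set limit, 4 SD under the median of all tested compounds, cut at about 3.7% in these data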;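 note: PTEN knockout HCT116 line with beta catenin targeted HCT116 as companion control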
H69AR inhibit = growth inhibitors of human H69AR lung tumor cells. H69AR lung tumor viability, ATP luminescence, 72 h; hits give low values. viability, % at 10 µM. 6% of 85,000 active;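 active = viability at or below 40%; inactive = viability above 40%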;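 note: multidrug resistant small cell line overexpressing MRP-1 efflux transporter; 100% = mean luminescence of untreated control wells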
Fibroblast inh = blocks proliferation of human lung fibroblasts | viability, % at 10 µM | AID 719 | 1.1% of 85,000 active | LL 47 human lung fibroblast viability, ATP luminescence; hits give low values;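 active = viability at or below 50% in the single dose screen; inactive = viability above 50%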;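 note: compound exposure lasted 72 h before the ATP readout; 100% = median luminescence of untreated cell-only wells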
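Signal: luminescent ATP detection, CellTiter-Glo; assay system: LL 47 human lung fibroblasts; input: 1,150 cells/well; incubation: overnight cell rest, 72 h compound treatment at 37 °C; measure: % viability versus median cells-only luminescence; medium: IMEM growth medium with 15% fetal bovine serum; dosing: compound addition at 0.1% DMSO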
bCat KO growth = beta-catenin-lacking colon tumor cell growth suppression; HCT116 beta-catenin knockout viability, CellTiter-Glo, 60 h; hits give low values; viability, % at 10 µM; 1.5% of 140,000 active;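 active = viability at or under a set limit, the compound median less 4 SD, cut at about 6% in these data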;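 note: 0% = Hyamine 1622 control at 20 µM and 100% = untreated cell control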
HUVEC prolif 384 = human endothelial cell proliferation inhibition | 1.1% of 86,000 active | HUVEC proliferation, CellTiter-Glo luminescence, 72 h; hits give low values | AID 648 | viability, % at 10 µM (by protocol);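 active = viability at or below 30%; inactive = viability above 30%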;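 note: 100% = median luminescence of DMSO-only cell control wells on each plate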
* marks the source's active call; other numbers are inactive results. This excerpt belongs to a sample that is enriched for hits.

How did COc1cc(C2C(C#N)=C(N)Oc3cc(N(C)C)ccc32)cc2c1OCO2 (centres undefined) do in these assays?
PTEN del growth: 17.4; H69AR inhibit: 26.6*; Fibroblast inh: 50.7; bCat KO growth: 12.9; HUVEC prolif 384: 53.2

How did COc1ccc2c(c1OC)C(=O)O[C@@H]2[C@H]1c2c(cc3c(c2OC)OCO3)CCN1C do in these assays?
PTEN del growth: 79.8; H69AR inhibit: 30.0*; Fibroblast inh: 88.5; bCat KO growth: 96.0; HUVEC prolif 384: 89.6

How did Cc1ccc2[nH]c(=O)c(-c3nc4ccccn4c3NCc3ccco3)cc2c1 do in these assays?
PTEN del growth: 19.1; H69AR inhibit: 60.8; Fibroblast inh: 95.7; bCat KO growth: 51.3; HUVEC prolif 384: 78.9

What do the screens show for `Cc1ccc(S(=O)(=O)N2CC(O)CC2C(=O)OCc2nc3sc(C)c(C)c3c(=O)[nH]2)cc1` (centres undefined)?
PTEN del growth: 104.3; bCat KO growth: 90.7

Results for CCCc1nc2ccc(NC(=O)c3ccco3)cc2c(=O)n1Cc1ccccc1Cl ?
PTEN del growth: 82.9; H69AR inhibit: 60.0; bCat KO growth: 83.1; HUVEC prolif 384: 100.9

How did CCOc1ccc(C(=O)Nc2c(C(N)=O)oc3ccccc23)cc1 do in these assays?
PTEN del growth: 83.4; H69AR inhibit: 44.3; Fibroblast inh: 91.5; bCat KO growth: 92.1; HUVEC prolif 384: 85.8

What do the screens show for `O=C(c1c(F)c(F)c(F)c(F)c1F)N(Cc1ccccc1)Cc1ccccc1`?
PTEN del growth: 80.1; H69AR inhibit: 36.3*; Fibroblast inh: 92.5; bCat KO growth: 80.3; HUVEC prolif 384: 87.8

How did CCOc1ccccc1C(=O)Nc1cc(Cl)ccc1O do in these assays?
PTEN del growth: 65.8; H69AR inhibit: 29.9*; Fibroblast inh: 99.1; bCat KO growth: 57.5; HUVEC prolif 384: 49.6

Results for COc1ccc(C(C[N+](=O)[O-])c2c(-c3ccccc3)cc3ccccn23)cc1OC (centres undefined) ?
PTEN del growth: 48.6; H69AR inhibit: 25.9*; Fibroblast inh: 65.8; bCat KO growth: 40.6; HUVEC prolif 384: 81.3

How did CCCNC(=O)OC[C@H]1O[C@H](CCO/N=C/[C@@H](OC)[C@H](C)/C=C/CC(=O)OC)C=C[C@@H]1Oc1ccc(OC)cc1 do in these assays?
PTEN del growth: 80.7; bCat KO growth: 81.7

What do the screens show for `N#Cc1ccccc1NC(=O)c1ccccc1OCC(=O)Nc1ccc2c(c1)oc1ccccc12`?
H69AR inhibit: 3.9*; Fibroblast inh: 90.3; HUVEC prolif 384: 60.4

Results for CC(NC(=O)CCl)c1ccc(Cl)c(Cl)c1 (centres undefined) ?
PTEN del growth: 3.8*; bCat KO growth: 2.9*

How did CC(C)OC(=O)CCCCCN1C(=O)CSC1=S do in these assays?
PTEN del growth: 27.9; H69AR inhibit: 94.0; Fibroblast inh: 100.2; bCat KO growth: 9.9; HUVEC prolif 384: 84.6

What do the screens show for `CC(=O)Oc1cc2c(C(=O)NCCCN3CCOCC3)c(C)oc2c2ccccc12`?
PTEN del growth: 1.4*; H69AR inhibit: 45.4; Fibroblast inh: 4.3*; bCat KO growth: 0.9*; HUVEC prolif 384: 4.5*

What do the screens show for `CCOC(=O)c1c(NC(=O)CSc2nnnn2-c2ccc3c(c2)OCO3)sc(C)c1C`?
PTEN del growth: 89.1; H69AR inhibit: 60.5; Fibroblast inh: 91.9; bCat KO growth: 91.6; HUVEC prolif 384: 83.9

Results for N#Cc1nc(-c2cccc3ccccc23)oc1NCCN1CCCCC1 ?
PTEN del growth: 47.4; H69AR inhibit: 12.6*; Fibroblast inh: 52.9; bCat KO growth: 56.7; HUVEC prolif 384: 5.1*

How did CC(C)n1cc(/C=C(\C#N)S(=O)(=O)c2ccccc2)c2ccccc21 do in these assays?
PTEN del growth: 96.2; H69AR inhibit: 33.7*; Fibroblast inh: 92.0; bCat KO growth: 89.0; HUVEC prolif 384: 85.7

How did CCOc1cccc(-c2nnc3sc(C4CCCCC4)nn23)c1 do in these assays?
PTEN del growth: 7.8; H69AR inhibit: 43.8; Fibroblast inh: 95.9; bCat KO growth: 6.1*; HUVEC prolif 384: 71.1

How did COc1ccc(/C=N/N2CCN(c3ccccc3OC)CC2)cc1OC do in these assays?
PTEN del growth: 99.7; bCat KO growth: 103.2

How did CCCCCCc1cc2cc(-c3nnc(-c4ccccc4OC)o3)c(=O)oc2cc1O do in these assays?
PTEN del growth: 3.9; H69AR inhibit: 3.0*; Fibroblast inh: 72.4; bCat KO growth: 11.5; HUVEC prolif 384: 63.1

What do the screens show for `Cn1c(CCN2CCN(c3ccc(F)cc3)CC2)nc2cc(NC(=O)c3ccco3)ccc21`?
PTEN del growth: 89.1; H69AR inhibit: 43.9; Fibroblast inh: 95.1; bCat KO growth: 94.1; HUVEC prolif 384: 96.3

What do the screens show for `COc1cccc(S(=O)(=O)Nc2cccc(C(=O)N3CCCCCC3)c2)c1`?
PTEN del growth: 99.8; bCat KO growth: 96.2

What do the screens show for `CCOC(=O)c1c(NC(=O)C(=O)N/N=C/c2ccccc2OC)sc2c1CCCCC2`?
PTEN del growth: 90.3; bCat KO growth: 89.3

How did Cc1cccc(-c2cc3c(nn2)-c2ccccc2C3=O)c1 do in these assays?
PTEN del growth: 30.1; H69AR inhibit: 18.7*; Fibroblast inh: 84.2; bCat KO growth: 35.7; HUVEC prolif 384: 59.0

What do the screens show for `CC(=O)c1cc2c(cc1NC(=O)c1cc(C)nn1-c1ccccc1)OCO2`?
PTEN del growth: 32.7; H69AR inhibit: 33.4*; Fibroblast inh: 73.9; bCat KO growth: 34.9; HUVEC prolif 384: 46.3

How did CC(C)[C@H](NC(=O)OC(C)(C)C)c1nnc(S(=O)(=O)Cc2c(F)cccc2Cl)o1 do in these assays?
H69AR inhibit: 0.9*; Fibroblast inh: 2.6*; HUVEC prolif 384: 55.6

How did COc1ccc(CCNc2nnc(Sc3nnnn3-c3ccccc3)s2)cc1OC do in these assays?
PTEN del growth: 22.0; H69AR inhibit: 29.0*; Fibroblast inh: 55.6; bCat KO growth: 13.5; HUVEC prolif 384: 41.5

What do the screens show for `Cc1ccc(NC(=O)C(C)OC(=O)CCNS(=O)(=O)c2ccc(C)cc2)cc1` (centres undefined)?
PTEN del growth: 103.3; bCat KO growth: 99.4

How did O=C1c2ccccc2NC2(CCCCC2)N1N=C1CCCCC1 do in these assays?
PTEN del growth: 85.9; bCat KO growth: 92.2

How did Cc1cccc(C2(c3cccc(C)c3)CC2C(=O)Nc2ccc([N+](=O)[O-])cc2O)c1 (centres undefined) do in these assays?
PTEN del growth: 5.6; bCat KO growth: 5.9*

How did COc1ccccc1NC(c1cccnc1)c1ccc2cccnc2c1O (centres undefined) do in these assays?
PTEN del growth: 49.1; bCat KO growth: 48.7

Results for CCCCN(C)C(=O)C1CCC(=O)N(c2cc(OC)c(OC)c(OC)c2)C1c1ccc(OC)cc1 (centres undefined) ?
PTEN del growth: 0.7*; H69AR inhibit: 102.5; Fibroblast inh: 100.8; bCat KO growth: 0.9*; HUVEC prolif 384: 111.5

Results for COc1ccc(NC(=O)Cn2nnc(-c3ccccc3N)n2)cc1OC ?
PTEN del growth: 95.5; H69AR inhibit: 78.5; Fibroblast inh: 95.2; bCat KO growth: 96.5; HUVEC prolif 384: 92.6

How did COc1cccc(C2CC(=O)Nc3cc4c(cc32)OCCO4)c1OC(C)C (centres undefined) do in these assays?
PTEN del growth: 84.3; H69AR inhibit: 26.7*; Fibroblast inh: 94.6; bCat KO growth: 84.5; HUVEC prolif 384: 96.1

Results for Cc1ccc(N=Nc2c(C)[nH][nH]c2=O)c(C)c1 ?
PTEN del growth: 33.2; H69AR inhibit: 24.2*; Fibroblast inh: 91.2; bCat KO growth: 37.3; HUVEC prolif 384: 13.2*
